Experimental data taken from ChEMBL document CHEMBL1125798, “Synthesis and biological activity of a series of diaryl-substituted alpha-cyano-beta-hydroxypropenamides, a new class of anthelmintic agents” (1991).

Legend:
Type in all cases: functional
[1] = test system: Rodentolepis nana; experiment: Anthelmintic activity against mice infected with parasite Hymenolepis nana at a dose of 62(ppm in feed).
Procedure, shortened: (§1)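 Compound was given in feed ad libitum from 24 h postinfection for 18 days, four mice per group. On day 19, N. dubius were counted in the duodenum and H. nana in the ileum. Result is % reduction of mean worm burden vs untreated control; ≤25% was recorded as 0.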

[2] = test system: Heligmosomoides polygyrus; experiment: Anthelmintic activity against mice infected with parasite Nematospiroides dubius, at a dose of 62(ppm in feed).; procedure, shortened: as §1
[3] = test system: Rodentolepis nana; experiment: Anthelmintic activity against mice infected with parasite Hymenolepis nana at a dose of 125 ppm (in feed); procedure, shortened: as §1
[4] = test system: Heligmosomoides polygyrus; experiment: Anthelmintic activity against mice, infected with parasite Nematospiroides dubius, at a dose of 125 (ppm in feed); procedure, shortened: as §1
[5] = test system: Rodentolepis nana; experiment: The compound was tested for anthelmintic activity against mice, infected with parasite Hymenolepis nana at a dose of 250(ppm in feed); procedure, shortened: as §1
[6] = test system: Heligmosomoides polygyrus; experiment: Anthelmintic activity against mice, infected with parasite Nematospiroides dubius, at a dose of 250(ppm in feed); procedure, shortened: as §1
[7] = test system: Ovis aries; experiment: Anthelmintic activity against sheep, infected with Ostertagia circumcincta, at a dose of 30 mg/kg.
Procedure, shortened: (§2)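 Merino ewes and wethers (12-15 months, 25-35 kg) received L3 intraruminally on day 0. Susceptible strains: H. contortus 6000, O. circumcincta 8000, T. colubriformis 8000. Benzimidazole-resistant strains: 8000, 9000, 9000. Animals were allocated by day-27 fecal egg count (n = 4-7) and given a single intraruminal dose in 0.5% carboxymethylcellulose saline. Adult worms in abomasum and small intestine were counted on day 35. Result is mean % reduction vs untreated controls.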

[8] = test system: Ovis aries; experiment: Anthelmintic activity against sheep, infected with Haemonchus contortus, at a dose of 30 mg/kg.; procedure, shortened: as §2
[9] = test system: Ovis aries; experiment: Anthelmintic activity against sheep, infected with Trichostrongylus colubriformis, at a dose of 30 mg/kg.; procedure, shortened: as §2
[10] = test system: Heligmosomoides polygyrus; experiment: Anthelmintic activity against mice, infected with parasite Nematospiroides dubius, at a dose of 500(ppm in feed); procedure, shortened: as §1
[11] = test system: Rodentolepis nana; experiment: The compound was tested for anthelmintic activity against mice, infected with parasite Hymenolepis nana at a dose of 500(ppm in feed); procedure, shortened: as §1
[12] = test system: Rodentolepis nana; experiment: The compound was tested for anthelmintic activity against mice, infected with parasite Hymenolepis nana at a dose of 31(ppm in feed); procedure, shortened: as §1
[13] = test system: Heligmosomoides polygyrus; experiment: Anthelmintic activity against mice, infected with parasite Nematospiroides dubius, at a dose of 31(ppm in feed); procedure, shortened: as §1
[14] = test system: Heligmosomoides polygyrus; experiment: Anthelmintic activity against mice, infected with parasite Nematospiroides dubius, at a dose of 62(ppm in feed); procedure, shortened: as §1

Structure (SMILES) | Reduction [1] [%] | Reduction [2] [%] | Reduction [3] [%] | Reduction [4] [%] | further results
Cc1cc(C#N)ccc1NC(=O)/C(C#N)=C(\O)c1ccc(C(F)(F)F)cc1 | 0 | 0 | 100 | 90 | 
N#C/C(C(=O)Nc1ccc(I)cc1)=C(/O)c1ccc(C(F)(F)F)cc1 | 0 | 0 | 0 | 100 | 
COc1ccc(/C(O)=C(\C#N)C(=O)Nc2ccc(C(F)(F)F)cc2)cc1 |  |  | 0 | 0 | 
N#CSc1ccc(NC(=O)/C(C#N)=C(\O)c2ccc(C(F)(F)F)cc2)cc1 |  |  | 0 | 0 | 
N#C/C(C(=O)Nc1ccc(Sc2ccccc2)cc1)=C(/O)c1ccc(C(F)(F)F)cc1 |  |  |  |  | Reduction [5]: 0%; Reduction [6]: 0%
N#C/C(C(=O)Nc1ccccc1C(F)(F)F)=C(/O)c1ccc(C(F)(F)F)cc1 |  |  | 0 | 0 | 
N#C/C(C(=O)Nc1ccc(Cl)cc1)=C(/O)c1ccc(Br)cc1 | 0 | 76 | 0 | 100 | 
N#C/C(C(=O)Nc1ccc(Cl)cc1)=C(/O)c1ccc(C(F)(F)F)cc1 | 78 | 65 | 100 | 100 | 
N#C/C(C(=O)Nc1ccc(C(F)(F)F)cc1)=C(/O)c1cc(Cl)cc(Cl)c1 | 0 | 0 | 100 | 100 | Reduction [7]: 0%; Reduction [8]: 100%; Reduction [9]: 0%
N#C/C(C(=O)Nc1ccc(Br)cc1)=C(/O)c1ccc(Br)cc1 | 0 | 29 | 0 | 100 | 
N#C/C(C(=O)Nc1ccc(Cl)c(Cl)c1)=C(/O)c1ccc(Cl)cc1 |  |  | 47 | 57 | 
N#C/C(C(=O)Nc1ccc(C(F)(F)F)cc1)=C(/O)c1cccc(Cl)c1 |  |  | 0 | 0 | 
N#C/C(C(=O)Nc1ccc(C(F)(F)F)cc1)=C(/O)c1ccc(F)cc1 | 0 | 0 | 100 | 100 | 
N#C/C(C(=O)Nc1ccc(Oc2ccc(Cl)cc2)c(Cl)c1)=C(/O)c1ccc(C(F)(F)F)cc1 |  |  | 0 | 0 | Reduction [7]: 0%; Reduction [10]: 100%; Reduction [8]: 0%; Reduction [11]: 83%; Reduction [9]: 0%
CC(=O)c1ccc(NC(=O)/C(C#N)=C(\O)c2ccc(C(F)(F)F)cc2)cc1 |  |  | 0 | 0 | 
N#C/C(C(=O)Nc1ccccc1)=C(/O)c1ccc(C(F)(F)F)cc1 |  |  |  |  | Reduction [10]: 32%; Reduction [11]: 100%
COC(=O)c1ccc(NC(=O)/C(C#N)=C(\O)c2ccc(C(F)(F)F)cc2)cc1 |  |  | 0 | 0 | 
CS(=O)(=O)c1ccc(NC(=O)/C(C#N)=C(\O)c2ccc(C(F)(F)F)cc2)cc1 |  |  | 0 | 0 | 
N#C/C(C(=O)Nc1ccc(Cl)cc1Cl)=C(/O)c1ccc(C(F)(F)F)cc1 | 63 | 0 | 100 | 89 | 
N#C/C(C(=O)Nc1ccc(C(F)(F)F)cc1)=C(/O)c1ccc(Cl)cc1Cl | 52 | 32 |  |  | 
N#C/C(C(=O)Nc1ccc(Cl)cc1)=C(/O)c1ccc(Cl)cc1 | 30 | 59 | 100 | 100 | 
N#C/C(C(=O)Nc1ccc(Br)cc1)=C(/O)c1ccc(Cl)cc1 | 0 | 47 | 0 | 100 | 
N#C/C(C(=O)Nc1ccc(C(F)(F)F)cc1)=C(/O)c1ccc(I)cc1 | 0 | 0 | 89 | 97 | 
N#C/C(C(=O)Nc1ccc(C(F)(F)F)cc1)=C(/O)c1ccc(Oc2ccc(Cl)cc2)cc1 |  |  | 0 | 30 | 
Cc1ccc(/C(O)=C(\C#N)C(=O)Nc2ccc(C(F)(F)F)cc2)cc1 |  |  | 0 | 0 | 
N#C/C(C(=O)Nc1ccc(C(F)(F)F)cc1)=C(/O)c1ccc(Cl)c(Cl)c1 | 0 | 0 | 0 | 95 | 

Structure (SMILES) | Reduction [1] [%] | Reduction [2] [%] | Reduction [3] [%] | Reduction [4] [%] | further results
N#C/C(C(=O)Nc1ccc(OC(F)(F)F)cc1)=C(/O)c1ccc(OC(F)(F)F)cc1 | 56 | 100 |  |  | Reduction [12]: 0%; Reduction [13]: 39%
Cc1cc([N+](=O)[O-])ccc1NC(=O)/C(C#N)=C(\O)c1ccc(C(F)(F)F)cc1 | 0 | 35 | 99 | 97 | Reduction [7]: 0%; Reduction [8]: 0%; Reduction [9]: 0%
N#C/C(C(=O)Nc1ccc(F)cc1)=C(/O)c1ccc(C(F)(F)F)cc1 | 0 |  | 0 | 100 | Reduction [14]: 0%
N#C/C(C(=O)Nc1ccc(C(F)(F)F)cc1)=C(/O)Cc1ccc(C(F)(F)F)cc1 |  |  | 0 | 35 | Reduction [7]: 0%; Reduction [5]: 0%; Reduction [8]: 78%; Reduction [6]: 90%; Reduction [9]: 0%
N#C/C(C(=O)Nc1ccc(C(F)(F)F)cc1)=C(/O)c1ccccc1C(F)(F)F |  |  | 0 | 0 | 
N#C/C(C(=O)Nc1ccc(Cl)c(Cl)c1)=C(/O)c1ccc(Cl)c(Cl)c1 |  |  | 0 | 0 | Reduction [7]: 0%; Reduction [8]: 100%; Reduction [9]: 0%
N#C/C(C(=O)Nc1ccc(C(F)(F)F)cc1)=C(/O)c1cccc(C(F)(F)F)c1 | 0 | 0 | 100 | 89 | 
CCN(CC)C(=O)c1ccc(NC(=O)/C(C#N)=C(\O)c2ccc(C(F)(F)F)cc2)cc1 |  |  | 0 | 0 | 
CN(C(=O)/C(C#N)=C(\O)c1ccc(C(F)(F)F)cc1)c1ccc(C(F)(F)F)cc1 | 0 | 76 | 0 | 100 | 
N#C/C(C(=O)Nc1ccc(Sc2ccc(Cl)cc2)cc1)=C(/O)c1ccc(C(F)(F)F)cc1 |  |  | 0 | 0 | Reduction [5]: 33%; Reduction [6]: 94%
N#C/C(C(=O)Nc1ccc(Br)cc1)=C(/O)c1ccc(C(F)(F)F)cc1 | 0 | 56 | 95 | 100 | 
N#C/C(C(=O)c1ccc(C(F)(F)F)cc1)=C(/S)Nc1ccc(C(F)(F)F)cc1 |  |  | 0 | 0 | Reduction [5]: 90%; Reduction [6]: 100%
N#C/C(C(=O)Nc1ccc(N=C=S)cc1)=C(/O)c1ccc(C(F)(F)F)cc1 |  |  | 0 | 80 | 
N#C/C(C(=O)Nc1ccc(Cl)c(Cl)c1)=C(/O)c1ccc(C(F)(F)F)cc1 | 0 | 0 | 93 | 100 | 
N#C/C(C(=O)Nc1ccc(C(F)(F)F)cc1)=C(O)\C=C\c1ccc(C(F)(F)F)cc1 |  |  |  |  | Reduction [5]: 0%; Reduction [6]: 48%
N#C/C(C(=O)Nc1ccc(F)cc1)=C(/O)c1ccc(F)cc1 |  |  | 0 | 0 | 
N#C/C(C(=O)Nc1ccc(C(F)(F)F)cc1)=C(/O)c1ccc(C#N)cc1 |  |  | 78 | 28 | 
COc1ccc(NC(=O)/C(C#N)=C(\O)c2ccc(C(F)(F)F)cc2)cc1 |  |  | 0 | 0 | 
N#C/C(C(=O)Nc1ccc(C(F)(F)F)cc1)=C(/O)c1ccc(Cl)cc1 | 0 | 53 |  |  | 
N#C/C(C(=O)Nc1ccc(C#N)cc1)=C(/O)c1ccc(C(F)(F)F)cc1 | 0 | 43 | 100 | 100 | Reduction [7]: 7%; Reduction [8]: 87%; Reduction [9]: 26%
N#C/C(C(=O)Nc1ccc(Cl)cc1)=C(/O)c1ccc(Cl)c(Cl)c1 | 0 | 32 | 100 | 100 | 
N#C/C(C(=O)Nc1cccc(C(F)(F)F)c1)=C(/O)c1ccc(C(F)(F)F)cc1 |  |  | 0 | 0 | 
N#C/C(C(=O)Nc1ccc(C(F)(F)F)cc1)=C(/O)c1ccc([N+](=O)[O-])cc1 | 69 | 0 |  |  | 
N#C/C(C(=O)Nc1ccc(C(F)(F)F)cc1)=C(/O)c1ccc(S(=O)(=O)c2ccccc2)cc1 |  |  | 0 | 0 | 
N#C/C(C(=O)Nc1ccc(C(F)(F)F)cc1)=C(/O)c1ccc(OC(F)(F)F)cc1 | 0 | 86 | 100 | 100 | 
